What was measured:
Assay type in all cases: functional
U-251 = assay: Growth inhibition of human U251 cells incubated for 48 hrs by sulforhodamine B assay; conditions: U-251, 48 h
How it was run: (§1)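 NCI-60 five-dose SRB assay. Cells were exposed for 48 h to tenfold dilutions of 0.01, 0.1, 1, 10 and 100 µM, in RPMI 1640 with 5% FBS. Plates fixed with TCA at the time of drug addition served as the time-zero reference. GI50 is the concentration giving a 50% reduction in net growth. TGI is total growth inhibition. LC50 is a net 50% loss of the initial cells.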

T47D [1] = assay: Growth inhibition of human T47D cells assessed as cell viability at 1 uM incubated for 48 hrs by sulforhodamine B assay; conditions: read-out: Activity
Hs-578T [2] = assay: Growth inhibition of human Hs 578T cells assessed as cell viability at 0.1 uM incubated for 48 hrs by sulforhodamine B assay; conditions: read-out: Activity
M14 [3] = assay: Growth inhibition of human M14 cells assessed as cell viability at 0.1 uM incubated for 48 hrs by sulforhodamine B assay; conditions: M14, 48 h, read-out: Activity
M14 [4] = assay: Growth inhibition of human M14 cells assessed as cell viability at 1 uM incubated for 48 hrs by sulforhodamine B assay; conditions: M14, 48 h, read-out: Activity
MDA-MB-231 = assay: Growth inhibition of human MDA-MB-231 cells assessed as cell viability at 0.1 uM incubated for 48 hrs by sulforhodamine B assay; conditions: MDA-MB-231, 48 h, read-out: Activity
UACC-257 = assay: Growth inhibition of human UACC257 cells assessed as cell viability at 0.1 uM incubated for 48 hrs by sulforhodamine B assay; conditions: UACC-257, 48 h, read-out: Activity
OVCAR-5 = assay: Growth inhibition of human OVCAR5 cells assessed as cell viability at 100 uM incubated for 48 hrs by sulforhodamine B assay; conditions: OVCAR-5, 48 h, read-out: Activity
SW-620 = assay: Growth inhibition of human SW620 cells assessed as cell viability at 0.1 uM incubated for 48 hrs by sulforhodamine B assay; conditions: SW-620, 48 h, read-out: Activity
SK-OV-3 = assay: Growth inhibition of human SKOV3 cells assessed as cell viability at 1 uM incubated for 48 hrs by sulforhodamine B assay; conditions: SK-OV-3, 48 h, read-out: Activity
HOP-92 = assay: Growth inhibition of human HOP92 cells assessed as cell viability at 0.001 uM incubated for 48 hrs by sulforhodamine B assay relative to control; conditions: HOP-92, 48 h, read-out: Activity
Hs-578T [5] = assay: Growth inhibition of human Hs 578T cells incubated for 48 hrs by sulforhodamine B assay
How it was run: (§2)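 NCI-60 five-dose SRB assay in RPMI 1640 with 5% FBS, 37 °C, 5% CO2. Compound given at five tenfold dilutions, 0.01–100 µM, for 48 h. Adherent cells fixed with TCA, suspension cells with 16% final TCA. Bound SRB read at 515 nm and growth calculated against time-zero and untreated controls. GI50 taken from dose–response curves as the concentration giving a 50% decrease in net cell growth.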

UO-31 = assay: Growth inhibition of human UO31 cells assessed as cell viability at 0.001 uM incubated for 48 hrs by sulforhodamine B assay relative to control; conditions: UO-31, 48 h, read-out: Activity
RXF 393 = assay: Growth inhibition of human RXF393 cells incubated for 48 hrs by sulforhodamine B assay; conditions: RXF 393, 48 h; how it was run: as §1
OVCAR-4 = assay: Growth inhibition of human OVCAR4 cells incubated for 48 hrs by sulforhodamine B assay; conditions: OVCAR-4, 48 h; how it was run: as §2
SNB-75 = assay: Induction of apoptosis in human SNB75 cells assessed as late apoptotic cells at 2 uM incubated for 24 hrs by annexin V FITC and propidium iodide based flow cytometry (reference value: 0.59 %)
MDA-MB-435 = assay: Growth inhibition of human MDA-MB-435 cells assessed as cell viability at 100 uM incubated for 48 hrs by sulforhodamine B assay; conditions: MDA-MB-435, 48 h, read-out: Activity
CCRF-CEM = assay: Growth inhibition of human CCRF-CEM cells incubated for 48 hrs by sulforhodamine B assay
How it was run: (§3)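 NCI-60 five-dose mode: five tenfold dilutions (0.01, 0.1, 1, 10, 100 µM) are applied for 48 h to cells in RPMI 1640 with 5% FBS at 37 °C. Endpoint is TCA fixation with sulforhodamine B read at 515 nm. % growth comes from the 0 h and control absorbances. GI50 is the concentration giving a 50% reduction in net cell growth.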

LOX IMVI = assay: Growth inhibition of human LOXIMVI cells incubated for 48 hrs by sulforhodamine B assay; how it was run: as §2
ACHN [6] = assay: Growth inhibition of human ACHN cells assessed as cell viability at 0.1 uM incubated for 48 hrs by sulforhodamine B assay; conditions: read-out: Activity; how it was run: as §3
KM12 = assay: Growth inhibition of human KM12 cells assessed as cell viability at 0.1 uM incubated for 48 hrs by sulforhodamine B assay; conditions: KM12, 48 h, read-out: Activity
COLO 205 = assay: Growth inhibition of human COLO205 cells assessed as cell viability at 0.001 uM incubated for 48 hrs by sulforhodamine B assay relative to control; conditions: COLO 205, 48 h, read-out: Activity
ACHN [7] = assay: Growth inhibition of human ACHN cells assessed as cell viability at 100 uM incubated for 48 hrs by sulforhodamine B assay; conditions: read-out: Activity; how it was run: as §3
A549 = assay: Growth inhibition of human A549/ATCC cells assessed as cell viability at 1 uM incubated for 48 hrs by sulforhodamine B assay; conditions: A549, 48 h, read-out: Activity; how it was run: as §3
786-0 = assay: Growth inhibition of human 786-0 cells assessed as cell viability at 0.1 uM incubated for 48 hrs by sulforhodamine B assay; conditions: 786-0, 48 h, read-out: Activity; how it was run: as §3
T47D [8] = assay: Growth inhibition of human T47D cells assessed as cell viability at 100 uM incubated for 48 hrs by sulforhodamine B assay; conditions: read-out: Activity
[9] = read-out: LC50 (the source's name)
[10] = read-out: pLC50 (the source's name) (converted)

**Q.** Which GI50 (U-251; read-out: GI50) does the source give for `CC1=C(C(=O)OCc2ccccc2)C(c2ccc3c(c2)OCO3)n2c(nc3ccccc32)N1` (racemic) here?
**A.** 0.46 µM

**Q.** And the LC50 (U-251; read-out: LC50)?
**A.** > 100 µM

**Q.** What about the TGI (U-251; read-out: TGI) of the same compound?
**A.** > 100 µM

**Q.** And the GI50 (U-251; read-out: pGI50 (converted))?
**A.** 0.427 µM

**Q.** What about the LC50 (U-251; read-out: pLC50 (converted)) of the same compound?
**A.** > 100 µM

**Q.** And the TGI (U-251; read-out: pTGI)?
**A.** > 100 µM

**Q.** And the viability at 1 µM (T47D [1])?
**A.** 30%

**Q.** And the viability at 0.1 µM (Hs-578T [2])?
**A.** 88%

**Q.** What about the viability at 0.1 µM (M14 [3]) of the same compound?
**A.** 90%

**Q.** And the viability at 1 µM (M14 [4])?
**A.** 30%

**Q.** What about the viability at 0.1 µM (MDA-MB-231) of the same compound?
**A.** 98%

**Q.** What about the viability at 0.1 µM (UACC-257) of the same compound?
**A.** 91%

**Q.** What about the viability at 100 µM (OVCAR-5) of the same compound?
**A.** 51%

**Q.** What about the viability at 0.1 µM (SW-620) of the same compound?
**A.** 89%

**Q.** And the viability at 1 µM (SK-OV-3)?
**A.** 27%

**Q.** And the viability at 0.001 µM (HOP-92)?
**A.** 67%

**Q.** And the GI50 (Hs-578T [5]; read-out: GI50)?
**A.** 0.28 µM

**Q.** What about the CC50 (Hs-578T [5]; [9]) of the same compound?
**A.** > 100 µM

**Q.** And the TGI (Hs-578T [5]; read-out: TGI)?
**A.** 23.8 µM

**Q.** And the GI50 (Hs-578T [5]; read-out: pGI50 (converted))?
**A.** 0.282 µM

**Q.** What about the CC50 (Hs-578T [5]; [10]) of the same compound?
**A.** > 100 µM

**Q.** What about the TGI (Hs-578T [5]; read-out: pTGI (converted)) of the same compound?
**A.** 24 µM

**Q.** What about the viability at 0.001 µM (UO-31) of the same compound?
**A.** 86%

**Q.** And the GI50 (RXF 393; read-out: GI50)?
**A.** 0.31 µM

**Q.** What about the CC50 (RXF 393; [9]) of the same compound?
**A.** > 100 µM

**Q.** What about the TGI (RXF 393; read-out: TGI) of the same compound?
**A.** > 100 µM

**Q.** What about the GI50 (RXF 393; read-out: pGI50 (converted)) of the same compound?
**A.** 0.302 µM

**Q.** What about the CC50 (RXF 393; [10]) of the same compound?
**A.** > 100 µM

**Q.** And the TGI (RXF 393; read-out: pTGI)?
**A.** > 100 µM

**Q.** And the GI50 (OVCAR-4; read-out: GI50)?
**A.** 13.3 µM

**Q.** And the CC50 (OVCAR-4; [9])?
**A.** > 100 µM

**Q.** And the TGI (OVCAR-4; read-out: TGI)?
**A.** > 100 µM

**Q.** And the GI50 (OVCAR-4; read-out: pGI50 (converted))?
**A.** 13.2 µM

**Q.** And the CC50 (OVCAR-4; [10])?
**A.** > 100 µM

**Q.** And the TGI (OVCAR-4; read-out: pTGI)?
**A.** > 100 µM

**Q.** And the Activity (SNB-75)?
**A.** 15.12%

**Q.** What about the viability at 100 µM (MDA-MB-435) of the same compound?
**A.** -7%

**Q.** What about the GI50 (CCRF-CEM; read-out: GI50) of the same compound?
**A.** 0.41 µM

**Q.** What about the CC50 (CCRF-CEM; [9]) of the same compound?
**A.** > 100 µM

**Q.** And the TGI (CCRF-CEM; read-out: TGI)?
**A.** > 100 µM

**Q.** And the GI50 (CCRF-CEM; read-out: pGI50 (converted))?
**A.** 0.407 µM

**Q.** What about the CC50 (CCRF-CEM; [10]) of the same compound?
**A.** > 100 µM

**Q.** And the TGI (CCRF-CEM; read-out: pTGI)?
**A.** > 100 µM

**Q.** What about the GI50 (LOX IMVI; read-out: GI50) of the same compound?
**A.** 0.55 µM

**Q.** What about the LC50 (LOX IMVI; read-out: LC50) of the same compound?
**A.** > 100 µM

**Q.** What about the TGI (LOX IMVI; read-out: TGI) of the same compound?
**A.** > 100 µM

**Q.** What about the GI50 (LOX IMVI; read-out: pGI50 (converted)) of the same compound?
**A.** 0.55 µM

**Q.** And the LC50 (LOX IMVI; read-out: pLC50 (converted))?
**A.** > 100 µM

**Q.** And the TGI (LOX IMVI; read-out: pTGI)?
**A.** > 100 µM

**Q.** What about the viability at 0.1 µM (ACHN [6]) of the same compound?
**A.** 107%

**Q.** What about the viability at 0.1 µM (KM12) of the same compound?
**A.** 86%

**Q.** What about the viability at 0.001 µM (COLO 205) of the same compound?
**A.** 95%

**Q.** What about the viability at 100 µM (ACHN [7]) of the same compound?
**A.** 35%

**Q.** What about the viability at 1 µM (A549) of the same compound?
**A.** 40%

**Q.** And the viability at 0.1 µM (786-0)?
**A.** 97%

**Q.** What about the viability at 100 µM (T47D [8]) of the same compound?
**A.** 34%
